Measurements: paper PMC5014782 (Diabetes Therapy, 2016)
“Also recorded” adds a separate entry of the source. Where two headings read alike, the source gives them in different places. Marks after values point to notes of the source that are not given here.

Columns and labels:
[1] = Japanese patients with T2DM and renal impairment; subjects with renal impairment; cited from earlier work
[2] = tested on: patients with type 2 diabetes mellitus; experiment: Exposure–response analysis for efficacy; assay type: in vivo, human; details: for Target of the maximal response for FPG and HbA1c obtained: after 24 weeks
In short: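 NONMEM population PK/PD turnover model fitted to 25,361 FPG and 22,012 HbA1c values from 4065 patients, placebo arms included, in three Phase II and four Phase III trials of ≥12 weeks. AUCss drives FPG elimination through a non-linear Emax term, and FPG changes drive HbA1c production. Steady-state baseline assumed. Covariates on Gmax include eGFR and baseline FPG. Precision checked by bootstrap.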

[3] = tested on: patients with type 2 diabetes mellitus; experiment: Exposure–response analysis for safety/tolerability; assay type: in vivo, human; details: empagliflozin therapy compared with placebo-treated patients; OR (95% CI)
In short: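 Logistic regression (R glm, binomial, logit link) of dichotomous patient-level adverse-event endpoints, each counted as any event during study. Endpoints: confirmed hypoglycemia (plasma glucose <3.9 mM and/or assistance required), and UTI, genital infection and volume depletion defined by 73, 89 and 8 preferred terms. Covariates enter additively with steady-state AUC relative to reference. Odds ratios computed for empagliflozin treatment.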

[4] = Population pharmacokinetic analysis; assay type: in vivo, human
In short: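 NONMEM 7.2 two-compartment model with lagged first-order absorption (lag fixed at 0.5 h) and first-order elimination. Fitted to 12,503 plasma concentrations from 2761 patients given oral doses of 1–100 mg once daily in ten Phase I–III studies; placebo excluded and first-hour samples dropped. eGFR by the MDRD formula, with a reference patient at eGFR 100 mL/min/1.73 m2. Bootstrap precision check.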

[5] = tested on: patients with type 2 diabetes mellitus; details: cited from earlier work; for Placebo-corrected reduction in HbA1c / Reduction in FPG: Phase III
[6] = tested on: patients with type 2 diabetes mellitus; assay type: in vivo, human; details: 24 weeks, median (2.5th, 97.5th percentile)
[7] = eGFR 15 mL/min/1.73 m^2 vs reference patient with eGFR 100 mL/min/1.73 m^2

**Q.** For `OC[C@H]1O[C@@H](c2ccc(Cl)c(Cc3ccc(O[C@H]4CCOC4)cc3)c2)[C@H](O)[C@@H](O)[C@@H]1O` [empagliflozin], which “Increase in exposure for patients with renal impairment” value [1] is on record?
**A.** less than twofold

**Q.** And the “Target of the maximal response for FPG and HbA1c obtained” value ([2]; once daily dose of approximately 10 mg)?
**A.** 80%

**Q.** What about the “Target of the maximal response for FPG and HbA1c obtained” value ([2]; once daily dose of approximately 25 mg) of the same compound?
**A.** 90%

**Q.** And the “Efficacy (effect on FPG) maintained in renal impairment” value ([2]; eGFR as low as 30 mL/min/1.73 m^2)?
**A.** nearly half the maximal effect

**Q.** What about the “Once daily dose whose median exposure corresponds to AUC50” value ([2]; once daily dose) of the same compound?
**A.** around 3 mg

**Q.** What about the “OR for UTI” value [3] of the same compound?
**A.** 0.941 (0.687, 1.29)

**Q.** And the “OR for genital infection” value [3]?
**A.** 5.08 (2.77, 9.34)

**Q.** And the OR for hypoglycemia [3]?
**A.** 1.11 (0.811, 1.52)

**Q.** And the “OR for volume depletion” value [3]?
**A.** 1.44 (0.517, 4.01)

**Q.** What about the “Increase in typical AUCss” value [4, 7] of the same compound?
**A.** 88.1%

**Q.** And the “Reduction in CL/F” value [4, 7]?
**A.** 46.8%

**Q.** And the “Increase in typical AUCss” value ([4]; eGFR 30 mL/min/1.73 m^2 vs reference patient with eGFR 100 mL/min/1.73 m^2)?
**A.** 49.2%

**Q.** And the “Increase in typical AUCss” value ([4]; eGFR 60 mL/min/1.73 m^2 vs reference patient with eGFR 100 mL/min/1.73 m^2)?
**A.** 18.5%

**Q.** And the “Increase in mean AUCss” value ([4]; eGFR ≥60 mL/min/1.73 m^2 vs reference eGFR 100 mL/min/1.73 m^2)?
**A.** ≤ 20%

**Q.** And the Vd/F ([4]; human, plasma, oral)?
**A.** 3.14 L

**Q.** And the “Increase in exposure (AUCss) in renal impairment” value ([4]; patients with (severe) renal impairment)?
**A.** less than twofold increase in exposure; also recorded: increased less than twofold; also recorded: increase in exposure less than twofold

**Q.** And the first-order ka ([4]; typical value given the reference covariates)?
**A.** 0.196 L/h

**Q.** And the “Placebo-corrected reduction in HbA1c” value ([5]; add-on therapy, 10 mg)?
**A.** −0.4% to −0.7%

**Q.** And the “Reduction in FPG” value ([5]; add-on therapy, 10 mg)?
**A.** −0.9 to −1.5 mM

**Q.** And the “Placebo-corrected reduction in HbA1c” value ([5]; add-on therapy, 25 mg)?
**A.** −0.5% to −0.7%

**Q.** What about the “Reduction in FPG” value ([5]; add-on therapy, 25 mg) of the same compound?
**A.** −1.2 to −1.8 mM

**Q.** What about the “Placebo-corrected reduction in HbA1c” value ([5]; monotherapy, 10 mg) of the same compound?
**A.** −0.7%

**Q.** What about the “Reduction in FPG” value ([5]; monotherapy, 10 mg) of the same compound?
**A.** -1.7 mM

**Q.** And the “Placebo-corrected reduction in HbA1c” value ([5]; monotherapy, 25 mg)?
**A.** −0.9%

**Q.** And the “Reduction in FPG” value ([5]; monotherapy, 25 mg)?
**A.** -2.0 mM

**Q.** What about the “Effect on HbA1c as add-on to existing antidiabetic therapy” value ([5]; patients with T2DM and stage 2 or 3 CKD) of the same compound?
**A.** significant reductions in HbA1c

**Q.** And the “Effect on HbA1c” value ([5]; patients with severe renal impairment (stage 4 CKD))?
**A.** no reduction in HbA1c was observed

**Q.** What about the “Median change from baseline in glycated hemoglobin, Observed” value (from here on “Median change from baseline”) ([6]; 10 mg, eGFR 30–60 mL/min/1.73 m^2 (study 10), five patients) of the same compound?
**A.** −0.90 (−1.81, 0.12)^a

**Q.** What about the “Median change from baseline” value ([6]; 10 mg, eGFR 45–60 mL/min/1.73 m^2 (study 10), five patients) of the same compound?
**A.** −0.90 (−1.81, 0.12)^a

**Q.** What about the “Median change from baseline” value ([6]; 10 mg, eGFR 60–90 mL/min/1.73 m^2 (study 10)) of the same compound?
**A.** −0.40 (−1.70, 0.76)

**Q.** What about the “Median change from baseline” value ([6]; 10 mg, elderly (75–85 years)) of the same compound?
**A.** −0.65 (−2.44, 0.40)

**Q.** And the “Median change from baseline” value ([6]; 25 mg, eGFR 30–45 mL/min/1.73 m^2 (study 10))?
**A.** −0.30 (−1.83, 1.43)

**Q.** And the “Median change from baseline” value ([6]; 25 mg, eGFR 30–60 mL/min/1.73 m^2 (study 10))?
**A.** −0.40 (−2.00, 1.25)

**Q.** What about the “Median change from baseline” value ([6]; 25 mg, eGFR 45–60 mL/min/1.73 m^2 (study 10)) of the same compound?
**A.** −0.40 (−1.97, 0.88)

**Q.** And the “Median change from baseline” value ([6]; 25 mg, eGFR 60–90 mL/min/1.73 m^2 (study 10))?
**A.** −0.70 (−1.64, 0.90)

**Q.** And the “Median change from baseline” value ([6]; 25 mg, elderly (75–85 years))?
**A.** −0.50 (−2.03, 0.60)
